According to publication PMC5378272 (Cancer Science, 2017):

How the values were obtained:
SMMC‐7721 = test: Tumor xenograft model; format: in vivo, BALB/c athymic mice; details: SMMC‐7721 xenograft, oral once daily
Outline: (§1)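 Subjects were 6-week-old female BALB/c athymic mice. Tumour cells in 200 μL serum-free medium were implanted s.c. At 100–150 mm³, mice were randomised (n = 8/group) and dosed by oral gavage once daily with test compound in 0.5% CMC‐Na, sunitinib or vehicle. Doses were 2.5–20 mg/kg for HCT‐8 and SMMC‐7721, and 5–40 mg/kg for A549. Volumes were measured every 3–4 days over 33 or 43 days. Percent TGI at last treatment was computed versus vehicle.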

DDR2 = target: T1, DDR2 (Homo sapiens, UniProt Q16832); test: Kinase inhibition assay; details: Biochemical IC50, cell-free
T1 sequence (Q16832 22-855): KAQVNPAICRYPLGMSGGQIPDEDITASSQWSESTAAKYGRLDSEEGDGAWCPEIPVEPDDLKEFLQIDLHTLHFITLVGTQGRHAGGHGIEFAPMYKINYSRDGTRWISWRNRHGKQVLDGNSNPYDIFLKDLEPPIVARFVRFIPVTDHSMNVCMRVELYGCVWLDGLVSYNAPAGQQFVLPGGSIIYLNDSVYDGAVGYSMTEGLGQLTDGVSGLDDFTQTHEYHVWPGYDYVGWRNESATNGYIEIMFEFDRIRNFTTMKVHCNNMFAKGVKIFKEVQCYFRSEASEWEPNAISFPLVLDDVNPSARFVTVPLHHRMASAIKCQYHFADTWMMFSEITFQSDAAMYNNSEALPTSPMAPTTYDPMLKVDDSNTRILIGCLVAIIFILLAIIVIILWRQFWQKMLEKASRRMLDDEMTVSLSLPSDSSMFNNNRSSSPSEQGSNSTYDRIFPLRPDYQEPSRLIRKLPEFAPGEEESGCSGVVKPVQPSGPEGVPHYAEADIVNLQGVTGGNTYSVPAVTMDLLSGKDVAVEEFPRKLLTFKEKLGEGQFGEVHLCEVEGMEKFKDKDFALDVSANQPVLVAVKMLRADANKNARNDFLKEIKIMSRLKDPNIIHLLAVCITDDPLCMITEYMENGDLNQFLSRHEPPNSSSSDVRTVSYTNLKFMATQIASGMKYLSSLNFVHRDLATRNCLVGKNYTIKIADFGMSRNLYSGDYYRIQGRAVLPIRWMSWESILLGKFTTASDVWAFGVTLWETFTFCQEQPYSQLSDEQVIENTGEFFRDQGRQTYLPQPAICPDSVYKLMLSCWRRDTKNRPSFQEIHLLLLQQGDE

A549 = test: Tumor xenograft model; format: in vivo, BALB/c athymic mice; details: oral once daily, 5 to 40 mg/kg
Outline: as §1

4T1 breast cancer cells = test: 4T1 breast cancer model in BALB/c mice, tumor tissue immunohistochemistry; format: in vivo
HCT‐8 = test: Tumor xenograft model; format: in vivo, BALB/c athymic mice; details: HCT‐8 xenograft, oral once daily
Outline: as §1

c‐RAF = c‐RAF (Homo sapiens, UniProt P04049, Y340D/Y341D); test: Kinase inhibition assay; details: Biochemical IC50, cell-free
Sequence of c‐RAF (P04049 306-648 Y340D/Y341D limits assumed): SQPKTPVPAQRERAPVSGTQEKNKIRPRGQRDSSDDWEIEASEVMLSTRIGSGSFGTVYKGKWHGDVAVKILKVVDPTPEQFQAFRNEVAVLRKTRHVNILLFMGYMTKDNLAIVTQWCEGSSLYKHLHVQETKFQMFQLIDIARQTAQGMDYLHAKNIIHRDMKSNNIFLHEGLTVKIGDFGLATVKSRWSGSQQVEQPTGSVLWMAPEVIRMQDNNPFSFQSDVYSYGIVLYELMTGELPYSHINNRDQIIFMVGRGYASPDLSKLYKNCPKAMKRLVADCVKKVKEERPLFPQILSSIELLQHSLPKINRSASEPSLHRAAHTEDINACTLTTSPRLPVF

PLK1 = PLK1 (Homo sapiens, UniProt P53350); test: Kinase inhibition assay; details: Biochemical IC50, cell-free
Sequence of PLK1 (P53350 whole entry): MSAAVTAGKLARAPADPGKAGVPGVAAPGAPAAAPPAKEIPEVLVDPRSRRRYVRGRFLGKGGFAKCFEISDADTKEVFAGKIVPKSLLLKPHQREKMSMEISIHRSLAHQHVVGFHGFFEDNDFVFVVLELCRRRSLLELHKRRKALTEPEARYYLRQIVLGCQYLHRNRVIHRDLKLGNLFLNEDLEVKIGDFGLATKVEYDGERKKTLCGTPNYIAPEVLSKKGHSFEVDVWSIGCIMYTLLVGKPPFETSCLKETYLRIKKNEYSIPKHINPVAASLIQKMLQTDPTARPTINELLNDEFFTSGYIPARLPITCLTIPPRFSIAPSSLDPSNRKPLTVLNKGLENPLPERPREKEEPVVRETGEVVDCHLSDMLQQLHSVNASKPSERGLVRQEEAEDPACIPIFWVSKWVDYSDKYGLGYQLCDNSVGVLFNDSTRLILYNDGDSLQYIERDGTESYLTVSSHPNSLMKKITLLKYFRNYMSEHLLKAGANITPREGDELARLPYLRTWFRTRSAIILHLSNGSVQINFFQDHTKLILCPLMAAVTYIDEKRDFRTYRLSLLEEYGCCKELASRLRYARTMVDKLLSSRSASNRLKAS

PLK3 = PLK3 (Homo sapiens, UniProt Q9H4B4); test: Kinase inhibition assay; details: Biochemical IC50, cell-free
Sequence of PLK3 (Q9H4B4 whole entry): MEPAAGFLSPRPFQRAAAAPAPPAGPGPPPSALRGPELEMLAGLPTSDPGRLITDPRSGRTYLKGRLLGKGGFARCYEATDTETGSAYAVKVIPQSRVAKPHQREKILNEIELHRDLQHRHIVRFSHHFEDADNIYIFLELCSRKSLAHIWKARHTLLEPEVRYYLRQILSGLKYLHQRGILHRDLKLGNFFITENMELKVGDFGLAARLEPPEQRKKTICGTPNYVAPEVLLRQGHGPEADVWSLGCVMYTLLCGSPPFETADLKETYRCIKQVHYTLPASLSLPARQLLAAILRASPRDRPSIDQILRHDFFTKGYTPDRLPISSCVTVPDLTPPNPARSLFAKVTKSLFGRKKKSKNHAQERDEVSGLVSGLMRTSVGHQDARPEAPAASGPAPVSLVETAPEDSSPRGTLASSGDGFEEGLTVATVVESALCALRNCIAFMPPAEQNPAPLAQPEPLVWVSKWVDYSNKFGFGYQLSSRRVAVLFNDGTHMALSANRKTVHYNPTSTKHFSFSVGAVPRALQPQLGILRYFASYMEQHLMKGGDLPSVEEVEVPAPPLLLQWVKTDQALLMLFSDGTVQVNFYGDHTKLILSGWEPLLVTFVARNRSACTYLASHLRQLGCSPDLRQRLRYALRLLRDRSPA

Colo‐320 cells = test: Growth inhibition of tumor cells; format: cell-based; details: Homo sapiens, COLO 320, 120 h, read-out: GI50, growth inhibition
VEGFR2 = VEGFR2 (Homo sapiens, UniProt P35968); test: Western blotting of VEGF-stimulated VEGFR2 phosphorylation in HUVEC; format: cell-based; details: 1 h pre-treatment, VEGF 100 ng/mL 15 min, western blot
Sequence of VEGFR2 (P35968 20-1356): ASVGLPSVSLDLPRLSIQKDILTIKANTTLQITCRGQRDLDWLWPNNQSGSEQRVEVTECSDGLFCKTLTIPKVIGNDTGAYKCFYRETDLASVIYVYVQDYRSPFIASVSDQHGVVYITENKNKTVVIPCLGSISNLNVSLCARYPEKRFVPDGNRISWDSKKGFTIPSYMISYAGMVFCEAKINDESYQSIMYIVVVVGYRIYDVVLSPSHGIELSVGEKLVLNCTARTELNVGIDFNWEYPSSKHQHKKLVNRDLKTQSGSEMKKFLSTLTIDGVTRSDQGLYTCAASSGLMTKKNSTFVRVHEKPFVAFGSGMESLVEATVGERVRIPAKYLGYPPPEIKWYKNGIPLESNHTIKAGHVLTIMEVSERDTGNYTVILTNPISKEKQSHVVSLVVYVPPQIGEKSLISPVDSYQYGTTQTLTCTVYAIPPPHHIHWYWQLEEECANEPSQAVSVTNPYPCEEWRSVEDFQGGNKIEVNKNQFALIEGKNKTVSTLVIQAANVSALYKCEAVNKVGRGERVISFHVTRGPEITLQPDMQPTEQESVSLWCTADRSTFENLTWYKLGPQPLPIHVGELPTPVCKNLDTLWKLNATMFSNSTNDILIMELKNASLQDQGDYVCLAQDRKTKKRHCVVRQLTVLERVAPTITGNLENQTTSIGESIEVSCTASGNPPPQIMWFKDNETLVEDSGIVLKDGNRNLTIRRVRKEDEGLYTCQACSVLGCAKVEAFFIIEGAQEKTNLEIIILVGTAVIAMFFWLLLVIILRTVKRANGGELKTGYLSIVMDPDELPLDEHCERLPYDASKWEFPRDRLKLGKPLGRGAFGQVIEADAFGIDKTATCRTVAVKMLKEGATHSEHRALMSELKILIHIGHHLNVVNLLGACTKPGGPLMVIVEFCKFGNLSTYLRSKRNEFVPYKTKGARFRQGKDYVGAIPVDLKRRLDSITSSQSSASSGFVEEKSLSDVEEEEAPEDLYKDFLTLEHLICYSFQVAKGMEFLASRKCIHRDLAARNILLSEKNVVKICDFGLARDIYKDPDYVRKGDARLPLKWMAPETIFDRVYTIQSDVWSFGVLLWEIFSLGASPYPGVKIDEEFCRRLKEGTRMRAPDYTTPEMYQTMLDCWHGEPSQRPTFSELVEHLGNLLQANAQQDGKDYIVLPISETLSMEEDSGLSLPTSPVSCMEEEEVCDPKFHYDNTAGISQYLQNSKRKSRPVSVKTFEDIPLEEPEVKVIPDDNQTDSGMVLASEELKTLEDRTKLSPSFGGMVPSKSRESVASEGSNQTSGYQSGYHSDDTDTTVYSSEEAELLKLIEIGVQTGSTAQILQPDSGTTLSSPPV
Outline: (§2)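 Cells (1.5 × 10⁶) were seeded for 24 h, then serum-starved overnight. They were pretreated 1 h with test compound and stimulated with 100 ng/mL ligand for 15 min: rhM‐CSF for CSF‐1R‐transfected 293A (DMEM, 10% FBS) and VEGF165 for HUVEC. Whole-cell lysates were immunoblotted for phospho-CSF1R or phospho-VEGFR2, with total receptor and β‐actin as internal controls.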

CSF‐1R = CSF‐1R (Homo sapiens, UniProt P07333); format: cell-based; details: CSF‐1R‐transfected 293A cells, M‐CSF 100 ng/mL, western blot
Sequence of CSF‐1R (P07333 20-972): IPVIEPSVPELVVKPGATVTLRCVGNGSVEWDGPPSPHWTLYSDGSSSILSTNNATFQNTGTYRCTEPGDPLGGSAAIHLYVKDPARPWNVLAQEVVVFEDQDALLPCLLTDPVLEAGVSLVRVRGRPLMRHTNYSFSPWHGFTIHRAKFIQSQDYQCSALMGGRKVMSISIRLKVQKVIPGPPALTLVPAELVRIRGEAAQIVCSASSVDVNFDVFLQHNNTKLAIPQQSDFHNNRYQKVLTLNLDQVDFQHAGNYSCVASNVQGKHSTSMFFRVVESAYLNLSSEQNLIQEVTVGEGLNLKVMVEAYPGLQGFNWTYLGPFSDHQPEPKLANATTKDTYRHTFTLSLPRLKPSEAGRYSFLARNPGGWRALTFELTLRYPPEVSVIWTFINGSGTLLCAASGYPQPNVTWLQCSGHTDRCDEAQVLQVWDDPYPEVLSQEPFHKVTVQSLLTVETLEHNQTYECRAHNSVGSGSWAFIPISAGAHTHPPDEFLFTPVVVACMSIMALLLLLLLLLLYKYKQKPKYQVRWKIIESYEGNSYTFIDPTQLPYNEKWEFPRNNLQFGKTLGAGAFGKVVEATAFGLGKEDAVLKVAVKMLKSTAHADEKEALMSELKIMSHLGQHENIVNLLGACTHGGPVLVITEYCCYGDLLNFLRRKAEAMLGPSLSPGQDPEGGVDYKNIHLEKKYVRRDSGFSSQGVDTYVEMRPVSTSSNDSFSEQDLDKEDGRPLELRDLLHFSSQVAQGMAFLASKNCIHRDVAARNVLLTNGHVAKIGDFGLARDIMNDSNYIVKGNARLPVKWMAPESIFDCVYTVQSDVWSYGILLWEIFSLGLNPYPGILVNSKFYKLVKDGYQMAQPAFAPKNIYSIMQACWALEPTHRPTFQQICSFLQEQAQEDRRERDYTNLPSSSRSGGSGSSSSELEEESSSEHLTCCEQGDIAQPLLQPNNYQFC
Outline: as §2

[1] = system: human blood‐derived monocytes; details: M‐CSF 100 ng/mL, 6 days, 0.3 μM
Molt‐4 cells [2] = test: Cell cycle analysis by flow cytometry; format: cell-based, human; details: Molt‐4, 3 μM, 24 h; control group 14.9%
HUVEC = test: Tube formation assay; format: cell-based, human; details: HUVEC on Matrigel, 1.5 or 5 μM, 24 h, vs control
Outline: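 HUVEC were maintained in endothelial cell medium with 5% FBS, heparin (50 μg/mL) and ECGS (50 μg/mL). Matrigel was polymerised 45 min at 37°C. 4 × 10⁴ cells in complete medium were seeded onto it with vehicle or test compound and incubated 24 h. Networks were imaged by light microscopy and scored as mean loops per field and total branch length (pixels). Results are mean ± SD of five experiments; t-test versus vehicle.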

Aurora B = test: Western blotting of p‐H3; format: cell-based, human; details: Molt‐4 cells, 24 h, western blot, concentrations up to 6 μM
Molt‐4 cells [3] = test: Growth inhibition of tumor cells; format: cell-based; details: Homo sapiens, MOLT-4, 120 h, read-out: GI50, growth inhibition
COLO‐320 tumor = test: COLO‐320 xenograft in SCID mice, tumor tissue analysis; format: in vivo; details: oral 2.5 or 20 mg/kg/day, 12 days
Outline: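 COLO-320 cells implanted s.c. in SCID mice; established tumors dosed orally once daily for 12 days at 2.5 or 20 mg/kg/day, with compound suspended in 0.5% (w/v) CMC-Na. Half of each tumor went to histone extraction and western blot for p-H3 (Ser10) vs total H3, with normal colon as comparator. The other half was formalin-fixed and paraffin-embedded for IHC (CD34, p-H3 Ser10, Ki67).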

MGC‐803 = test: Tumor xenograft model; format: in vivo, BALB/c athymic mice; details: MGC‐803 xenograft; for tumor growth: oral once daily
[4] = immunohistochemistry, vs vehicle

## COc1ccc2c(Oc3ccc4c(C(=O)Nc5ccccc5N)cccc4c3)ccnc2c1 [CS2164, N‐(2‐aminophenyl)‐6‐[(7‐methoxy‐4‐quinolinyl)oxy]‐1‐naphthalenecarboxamide]
SMMC‐7721
  50% tumor growth inhibition (TGI50) dose: 2.5 mg/kg
DDR2
  IC50: 100 to 500 nM
A549
  TGI50 dose: around 5 mg/kg
4T1 breast cancer cells; oral 20 mg/kg daily, day 12, immunohistochemistry
  tissue CD11b^+ macrophage infiltration: decreased
4T1 breast cancer cells; oral 2.5 or 20 mg/kg/day, 12 days, immunohistochemistry
  CSF‐1R^+ cells in tumor tissue: dramatic reduction
HCT‐8
  50% tumor growth inhibition (TGI50) dose: 2.5 mg/kg
c‐RAF
  IC50: 100 to 500 nM
PLK1
  IC50: 100 to 500 nM
PLK3
  IC50: 100 to 500 nM
Colo‐320 cells
  GI50: 840 nM
VEGFR2
  ligand‐stimulated VEGFR2 tyrosine phosphorylation: concentration‐dependent inhibition
CSF‐1R
  CSF‐1R phosphorylation induced by M‐CSF: concentration‐dependent inhibition
[1]
  M‐CSF induced differentiation and proliferation of monocytes: almost complete inhibition
Molt‐4 cells [2]
  cells in G2/M phase (of cell cycle phases): 59.5%
HUVEC
  number of loops of tubular network structures: significant reductions
  total branch lengths of tubular network structures: significant reductions
Aurora B
  level of p‐H3 (Ser10‐phosphorylated histone 3): substantial reduction
Molt‐4 cells [3]
  GI50: 2140 nM
COLO‐320 tumor
  vascularization in tumor tissues: decreased vascularization
COLO‐320 tumor; immunohistochemistry
  CD34 staining in tumor tissues: remarkably reduced
COLO‐320 tumor; [4]
  tissue Ki67 staining: substantial dose‐dependent decrease
  tissue p‐H3 staining: substantial dose‐dependent decrease
COLO‐320 tumor; only tumor tissue, not normal colonic tissue
  p‐H3 levels in tumor tissue by western blotting: reduced p‐H3 levels
MGC‐803; CS2164 at 5 mg/kg oral daily
  efficacy compared with sunitinib at 40 mg/kg: comparable
MGC‐803; 1 mg/kg
  tumor growth: started to demonstrate tumor growth inhibition
MGC‐803; 5 mg/kg
  tumor growth: near complete inhibition

## CCN(CC)CCNC(=O)c1c(C)[nH]c(/C=C2\C(=O)Nc3ccc(F)cc32)c1C [sunitinib, reference compound]
Molt‐4 cells [2]
  cells in G2/M phase (of cell cycle phases): 20.4%
Aurora B
  level of p‐H3 (Ser10‐phosphorylated histone 3): little inhibitory activity

## CNC(=O)c1cc(Oc2ccc(NC(=O)Nc3ccc(Cl)c(C(F)(F)F)c3)cc2)ccn1 [sorafenib]
Molt‐4 cells [2]
  cells in G2/M phase (of cell cycle phases): 13.3%
